# CAL PDZ FP-1 = human CAL PDZ-peptide interaction inhibition; Q9HD26; purified CAL PDZ, TMR-peptide fluorescence polarization, 1 h; inhibition, % at 20 µM; hit rate 0.02% among 330,000; AID 504414;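 active means highest replicate inhibition of at least 40%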
#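 System: purified tagged CAL PDZ domain construct (CerCALP). Schedule: 1 h incubation at room temperature before polarization reading. Medium: 25 mM sodium phosphate pH 7.4, 150 mM NaCl, TCEP, IgG, Thesit. Read-out: percent inhibition from loss of millipolarization. Measured by: FP readout, S and P plane fluorescence. Probe or stimulus: fluorescent TMR peptide probe.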
# CAL PDZ FP-2 = CAL PDZ (human) peptide binding inhibition; Q9HD26; purified CAL PDZ, TMR-peptide fluorescence polarization, 1 h; inhibition, % at 24.9 µM; hit rate 0.92% among 300,000; AID 602252;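 active means mean inhibition of at least 30% with at least half of replicates also reaching 30%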
# ATG4B inhibitor = blocks human ATG4B protease cleavage of LC3 substrate. Q9Y4P1. ATG4B cleavage of LC3-PLA2, NBD-HPC fluorescence, 1 h. inhibition, % at 8.33 µM. hit rate 0.51% among 340,000. AID 504462; in the data active means inhibition above about 40%
# SR-BI DiI inh = inhibitors of mouse SR-BI mediated HDL lipid uptake; hit rate 0.96% among 320,000; AID 488896; ldlA[mSR-BI] CHO cells, DiI-HDL uptake fluorescence, 3 h; Q61009; inhibition, % at 12.5 µM;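 active means mean replicate inhibition of at least 70% and a set share of replicates each scoring 70 or more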
# Target sequence (Q61009 whole entry, looked up): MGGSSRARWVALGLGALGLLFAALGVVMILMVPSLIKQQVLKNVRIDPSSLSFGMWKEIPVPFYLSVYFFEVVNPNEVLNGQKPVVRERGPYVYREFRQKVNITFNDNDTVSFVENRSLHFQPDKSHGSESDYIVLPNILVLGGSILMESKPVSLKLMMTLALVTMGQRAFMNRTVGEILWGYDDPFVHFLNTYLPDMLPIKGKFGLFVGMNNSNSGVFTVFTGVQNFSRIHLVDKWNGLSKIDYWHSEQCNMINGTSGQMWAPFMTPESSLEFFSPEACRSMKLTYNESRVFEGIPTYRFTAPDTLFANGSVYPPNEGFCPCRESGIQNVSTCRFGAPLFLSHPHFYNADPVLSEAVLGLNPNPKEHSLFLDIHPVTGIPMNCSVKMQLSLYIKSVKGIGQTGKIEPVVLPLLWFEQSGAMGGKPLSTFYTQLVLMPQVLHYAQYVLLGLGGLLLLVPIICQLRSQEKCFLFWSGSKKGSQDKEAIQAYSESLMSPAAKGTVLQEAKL
# SR-BI DiI-HDL act = SR-BI HDL lipid transfer activation; CHO ldlA[mSR-BI] cells, DiI-HDL uptake fluorescence, 3 h; 100 = double the neutral-control signal; activation, % at 12.5 µM; hit rate 0.096% among 320,000; AID 504775;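 active means mean replicate activation of at least 60% and every replicate at or above 60%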
#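 Material – SR-BI-overexpressing, LDLR-lacking CHO cells · Medium – BSA-supplemented, HEPES-buffered Ham's F12, pH 7.4 · Doses – single concentration · Times – compound with DiI-HDL co-incubation, 3 h at 37 °C · Measured by – bottom-read fluorescence, 550/595 nm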
# Numbers stand for hits; . = inactive; / = not tested or not shown; + = active, no number. Shown are actives, neighbours in structure and some others; about 2.3% of the full set was active somewhere.
SMILES,CAL PDZ FP-1,CAL PDZ FP-2,ATG4B inhibitor,SR-BI DiI inh,SR-BI DiI-HDL act
O=[N+]([O-])c1ccc(O)c(/C=N/Nc2ccc(Cl)nn2)c1,.,.,.,106.2,.
Cc1cc(-c2cc(-c3ccccc3)on2)nc(NC2CCCC2)n1,.,.,.,81,.
COc1ccc(NC(=O)c2ccc(CN3CCN(c4ccccc4)CC3)cc2)cc1OC,.,.,.,76.1,.
CC(=O)C1CCCN(C(=O)c2ccc3oc(CCc4ccccc4)nc3c2)C1 (stereo not given),.,47,.,.,.
CCc1ccc2nc(N(CCN(C)C)C(=O)c3ccc4ccccc4c3)sc2c1,.,69.0,.,.,.
NC(=O)CC1C(=O)N(c2ccc(Cl)cc2)C(=S)N1NC(=O)c1cccc(F)c1 (stereo not given),/,62.3,.,.,.
Cc1ccc2nc(COC(=O)c3ccc(Cl)nc3)cc(=O)n2c1,.,45.7,.,.,.
CCCc1cc(CNC(=O)C2CCC(=O)N(CCc3cccc(F)c3)C2)on1 (stereo not given),.,35,.,.,.
O=C(CSc1nnc(CNC(=O)c2cccs2)o1)Nc1ccc(Cl)cc1,.,.,.,.,.
COC(=O)c1ccc(-n2nnnc2SCC(=O)Nc2ccccc2F)cc1,.,.,.,.,.
COC(=O)c1c(C)oc2ccc(N(C(C)=O)S(=O)(=O)c3ccccc3)cc12,.,.,.,.,.
CCOC1=CC(=O)N(Cc2ccccc2)C1,.,69,.,.,.
CCN1CCN(C(=O)c2ccc3c(c2)N(Cc2ccccc2F)C(=O)c2ccccc2S3(=O)=O)CC1,.,.,.,.,.
COCCNC(=O)c1cc2cc(Br)cc(Br)c2oc1=O,.,48,.,.,.
Cc1cc(OCc2ccc(F)cc2)nc(-c2ccccc2O)n1,.,.,.,78.0,.
Brc1ccc2[nH]c3c(NCc4ccccn4)ncnc3c2c1,/,/,.,/,/
Cc1ccc(N2CCN(C(=S)Nc3ccccc3)CC2)cc1,.,86,.,.,.
CC(C)c1cc(C(=O)OCC(=O)N2CCN(C(=O)c3ccco3)CC2)c(O)c(C(C)C)c1,.,.,.,.,.
Cc1cccc(C)c1NC(=O)C(=O)NCCCN1CCOCC1,.,.,.,.,.
O=S(=O)(c1cccc(-c2n[nH]c(=S)n2-c2ccccc2Cl)c1)N1CCOCC1,.,.,.,.,.
COc1cc(C(=O)Nc2sc3c(c2C#N)CCN(C(C)=O)C3)cc(OC)c1OC,.,/,.,78,.
Cc1ccc(O)c(-c2cc(-c3cccc(Br)c3)n[nH]2)c1,.,86.3,.,.,.
COc1ccc(/C=C/C(O)=C(\C#N)c2nnc(N3CCOCC3)n2-c2ccccc2)cc1OC,.,.,.,75.5,.
CC1(C)CC(CC(=O)O)CC(C)(C)N1,.,.,.,.,.
CCOC(=O)C1CC2=C(CC(C)(C)CC2=O)N(CCOC)C1=O (stereo not given),.,.,.,.,.
SMILES,CAL PDZ FP-1,CAL PDZ FP-2,ATG4B inhibitor,SR-BI DiI inh,SR-BI DiI-HDL act
Cc1nn(-c2ccccc2)c(N)c1N=O,/,/,.,/,/
Cc1cc(C(=O)COC(=O)c2ccc(N)c([N+](=O)[O-])c2)c(C)n1Cc1ccc2c(c1)OCO2,.,123.4,.,.,.
Cc1ccc(NC(=O)CCN2CCC(C(N)=O)CC2)cc1,.,.,.,.,.
O=C(NNc1ncccc1-n1cccc1)c1ccc(Cl)cc1,.,.,.,.,.
COc1ccc(N=c2oc3cc(O)ccc3cc2C(=O)Nc2ccccn2)cc1OC,.,.,.,71,.
CCOc1ccc2oc(C(=O)NNC(=O)c3ccccc3O)c(C)c2c1,.,.,.,131,.
C=Cc1ccc(N=Cc2c(O)ccc3ccccc23)cc1,.,.,.,75,.
Cc1nnc(SC(C)C(=O)Nc2ccc(Cl)cc2Cl)[nH]c1=O (stereo not given),.,.,.,.,.
CC(C)CCNC(=O)NC(=O)COC(=O)/C=C/c1cccc([N+](=O)[O-])c1,.,37,.,.,.
CCOc1ccc2[nH]c3c(NCC(C)C)ncnc3c2c1,.,81,.,.,.
COc1ccc2sc(-c3ccc(S(C)(=O)=O)cc3)c(-c3ccc(SC)cc3)c2c1,.,.,.,.,.
Cc1cc(C)nc(Nc2n[nH]c(-c3cccc4ccccc34)n2)n1,.,.,.,.,.
Cc1cccc(NC(=O)c2ccc3nccnc3c2)c1C,.,.,.,.,.
Cc1ccc(C(=O)NC(=S)NNC(=O)c2ccccc2O)cc1,.,.,.,112,.
Cc1ccc(OCC(=O)NCCCNC(=O)c2ccc(C)nc2)cc1,.,.,.,/,/
COc1ccccc1NC(=O)Cn1cnc2c(cnn2-c2ccccc2)c1=O,.,57,.,.,.
CCOc1ccc(S(=O)(=O)N2CCN(Cc3ccc4c(c3)OCO4)CC2)cc1C,.,.,.,/,/
C=C(C)Cn1c(SCCCO)nc2c1c(=O)[nH]c(=O)n2C,/,.,.,.,.
COC(=O)CCN1CCC2CC1c1cc(-c3cccc(C)c3)ccc12 (stereo not given),.,.,.,.,.
CC(Sc1ccc(Cl)cc1)C(=O)NNC(=O)c1ccccc1O (stereo not given),.,.,.,97,.
N#CC1=CC2CN(Cc3ccccc3)C1C1C(=O)N(c3ccccc3)C(=O)C21 (stereo not given),.,.,.,.,.
COc1ccc(CNS(=O)(=O)NCc2ccc(C)cc2)cc1OC,.,.,.,.,.
COc1ccc(N=Nc2c(N)nn(C)c2N)cc1,.,.,.,.,.
O=C(Nc1ccc(Cl)cn1)c1ccccc1SCc1ccccc1,.,.,.,.,.
CCc1nnc(NC(=O)c2oc3ccccc3c2COC(C)C)s1,.,.,.,.,.
SMILES,CAL PDZ FP-1,CAL PDZ FP-2,ATG4B inhibitor,SR-BI DiI inh,SR-BI DiI-HDL act
Cc1c2ccccc2cc(Cc2ccccc2)[n+]1C,.,.,.,.,.
CCCCNC(=O)Nc1ccccc1Br,.,.,.,.,.
Cc1ccc(S(=O)(=O)N(C)C)cc1NC(=O)C(C)OC(=O)C1CCCC1 (stereo not given),.,.,.,.,.
Cc1cc(C)nc(Nc2n[nH]c(-c3ccccc3Cl)n2)n1,.,38.2,.,.,.
Cc1occc1-c1nnc(SC(C)C(=O)Nc2ccccc2F)o1 (stereo not given),.,.,.,.,.
CCOC(=O)N1CCN(S(=O)(=O)c2ccc(C(=O)NNc3nc4c(C)cccc4s3)cc2)CC1,.,.,.,102,.

# Assay outcomes deposited in PubChem BioAssay by several laboratories.
